{"data": "Results pooled from the literature", "note": "Lines come from different studies, so protocols differ."}
{"SMILES": "O=c1c2cc(F)c(Oc3ccc(OC(F)(F)F)cc3)cc2[nH]c2cc(Cl)cc(F)c12", "test": "metabolic stability", "test system": "mouse, liver microsomes", "setting": "1 µM, pH 7.4", "measurement": "half-life", "result": "> 1 h"}
{"SMILES": "C[C@H]1Oc2cc(cnc2N)-c2c(nn(C)c2C#N)CN(C)C(=O)c2ccc(F)cc21", "test system": "male Sprague-Dawley rat, brain", "setting": "oral, 10 mg/kg, 24 h, single dose", "measurement": "concentration", "result": "16.4 ng/g"}
{"SMILES": "COc1ccc(C2CC(c3ccc(NC(=O)CN4CCN(c5ccc(OC)cc5)CC4)cc3)=NN2C(C)=O)cc1 (stereo not drawn)", "target or system": "MCF-10A", "test": "cell growth or viability, MTT", "setting": "50 µM, 96 h", "measurement": "viability", "result": "92%"}
{"SMILES": "CCCN(CCC)CCOc1ccc2c(=O)c3c([nH]c2c1)CCCC3", "test": "metabolic stability", "test system": "mouse, liver microsomes", "setting": "1 µM, pH 7.4", "measurement": "half-life", "result": "0.448 h"}
{"SMILES": "Nc1nc(S)nc(O)c1N=Cc1cn(-c2ccccc2)nc1-c1ccc(Cl)cc1", "target or system": "MCF-10A", "test": "cell growth or viability", "setting": "48 h", "measurement": "CC50", "result": "> 40 µM"}
{"SMILES": "Cc1cc(S(=O)(=O)NC2CC(N3CCN(CC4CCN(c5ccc6c(c5F)n(C)c(=O)n6C5CCC(=O)NC5=O)CC4)CC3)C2)ccc1Nc1ncc(C(F)(F)F)c(N2CCCC(C)(O)C2)n1 (stereo not drawn)", "target or system": "MDCK", "test system": "Caco-2", "setting": "1 µM, 2 h, pH 7.4", "measurement": "Papp A→B", "result": "1.9 ×10⁻⁶ cm/s"}
{"SMILES": "CC(=O)N1N=C(c2ccc(NC(=O)CN3CCN(c4ccc(Cl)cc4)CC3)cc2)CC1c1ccco1 (stereo not drawn)", "target or system": "MCF-10A", "test": "cell growth or viability, MTT", "setting": "50 µM, 96 h", "measurement": "viability", "result": "84%"}
{"SMILES": "CNS(=O)(=O)c1ccc(Nc2ncc(C(F)(F)F)c(N3CCC[C@](C)(O)C3)n2)c(C)c1", "target or system": "MDCK", "test system": "Caco-2", "setting": "1 µM, 2 h, pH 7.4", "measurement": "Papp A→B", "result": "16 ×10⁻⁶ cm/s"}
{"SMILES": "COc1nc(-c2cccc(-c3ccccc3)c2C)ccc1CNCCNC(=O)CCCCCCCCCCC(=O)N1CCN(CCNC(=O)c2cc3c(=O)n4cccc(C)c4nc3n(CCc3cccs3)c2=N)CC1", "test system": "male Sprague-Dawley rat, plasma", "setting": "oral, 40 mg/kg", "measurement": "half-life", "result": "6.8 h"}
{"SMILES": "O=c1c2c([nH]c3cccc(Oc4ccc(OC(F)(F)F)cc4)c13)CCCC2", "test": "metabolic stability", "test system": "mouse, liver microsomes", "setting": "1 µM, pH 7.4", "measurement": "half-life", "result": "0.198 h"}
{"SMILES": "CC(=O)N1N=C(c2ccc(NC(=O)CN3CCN(c4ccc(Cl)cc4)CC3)cc2)CC1c1ccc(C)cc1 (stereo not drawn)", "target or system": "MCF-10A", "test": "cell growth or viability, MTT", "setting": "50 µM, 96 h", "measurement": "viability", "result": "89%"}
{"SMILES": "O=c1c2c([nH]c3cc(Oc4cccc(OC(F)(F)F)c4)ccc13)CCCC2", "test": "metabolic stability", "test system": "mouse, liver microsomes", "setting": "1 µM, pH 7.4", "measurement": "half-life", "result": "> 1 h"}
{"SMILES": "Cc1cc(S(=O)(=O)N[C@]2(C)C[C@H](N3CCN(CC4CCN(c5ccc6c(c5F)n(C)c(=O)n6C5CCC(=O)NC5=O)CC4)CC3)C2)ccc1Nc1ncc(C(F)(F)F)c(N2CCC[C@](C)(O)C2)n1 (stereo partly drawn)", "target or system": "MDCK", "test system": "Caco-2", "setting": "1 µM, 2 h, pH 7.4", "measurement": "Papp A→B", "result": "3.2 ×10⁻⁶ cm/s"}
{"SMILES": "CN(C)CCOc1ccc2c(=O)c3c([nH]c2c1)CCCC3", "test": "metabolic stability", "test system": "mouse, liver microsomes", "setting": "1 µM, pH 7.4", "measurement": "half-life", "result": "0.572 h"}
{"SMILES": "COc1ccc(C2CC(c3ccc(NC(=O)CN4CCN(c5ccc(Cl)cc5)CC4)cc3)=NN2C(C)=O)cc1 (stereo not drawn)", "target or system": "MCF-10A", "test": "cell growth or viability, MTT", "setting": "50 µM, 96 h", "measurement": "viability", "result": "86%"}
{"SMILES": "Cc1cc(S(=O)(=O)NC2CC(N3CCN(CC4CCN(c5cccc6c5n(C)c(=O)n6C5CCC(=O)NC5=O)CC4)CC3)C2)ccc1Nc1ncc(C(F)(F)F)c(N2CCC[C@](C)(O)C2)n1 (stereo partly drawn)", "target or system": "MDCK", "test system": "Caco-2", "setting": "1 µM, 2 h, pH 7.4", "measurement": "Papp A→B", "result": "1.2 ×10⁻⁶ cm/s"}
{"SMILES": "COc1ccc(N2CCN(CC(=O)Nc3ccc(C(=O)C=Cc4ccc(Cl)cc4Cl)cc3)CC2)cc1", "target or system": "MCF-10A", "test": "cell growth or viability, MTT", "setting": "50 µM, 96 h", "measurement": "viability", "result": "86%"}
{"SMILES": "Cc1cc(S(=O)(=O)NC2CC(N3CC[C@@H](OC4CN(c5cccc6c5n(C)c(=O)n6C5CCC(=O)NC5=O)C4)[C@H](F)C3)C2)ccc1Nc1ncc(C(F)(F)F)c(N2CCC[C@](C)(O)C2)n1 (stereo partly drawn)", "target or system": "MDCK", "test system": "Caco-2", "setting": "1 µM, 2 h, pH 7.4", "measurement": "Papp A→B", "result": "0.9 ×10⁻⁶ cm/s"}
{"SMILES": "Cc1ccc(-c2nn(-c3ccccc3)cc2C=Nc2c(N)nc(S)nc2O)cc1", "target or system": "MCF-10A", "test": "cell growth or viability", "setting": "48 h", "measurement": "CC50", "result": "> 20 µM"}
{"SMILES": "Cc1cc(S(=O)(=O)N[C@H]2CC[C@H](CN3CCN(c4cccc(NC5CCC(=O)NC5=O)c4)CC3)CC2)ccc1Nc1ncc(C(F)(F)F)c(N2CCC[C@](C)(O)C2)n1 (stereo partly drawn)", "target or system": "MDCK", "test system": "Caco-2", "setting": "1 µM, 2 h, pH 7.4", "measurement": "Papp A→B", "result": "2.9 ×10⁻⁶ cm/s"}
{"SMILES": "COc1ccc(N2CCN(CC(=O)Nc3ccc(C(=O)C=Cc4ccc(C)cc4)cc3)CC2)cc1", "target or system": "MCF-10A", "test": "cell growth or viability, MTT", "setting": "50 µM, 96 h", "measurement": "viability", "result": "90%"}
{"SMILES": "O=c1c2ccc(OCc3cccc(OC(F)(F)F)c3)cc2[nH]c2cc(Cl)cc(F)c12", "test": "metabolic stability", "test system": "mouse, liver microsomes", "setting": "1 µM, pH 7.4", "measurement": "half-life", "result": "> 1 h"}
{"SMILES": "COc1ccc(N2CCN(CC(=O)Nc3ccc(C4=NN(C(C)=O)C(c5ccc(Cl)cc5Cl)C4)cc3)CC2)cc1 (stereo not drawn)", "target or system": "MCF-10A", "test": "cell growth or viability, MTT", "setting": "50 µM, 96 h", "measurement": "viability", "result": "89%"}
{"SMILES": "O=c1c2ccc(OCc3cccc(OC(F)(F)F)c3)cc2[nH]c2ccc(Cl)c(F)c12", "test": "metabolic stability", "test system": "mouse, liver microsomes", "setting": "1 µM, pH 7.4", "measurement": "half-life", "result": "> 1 h"}
{"SMILES": "Cc1cc(S(=O)(=O)NC2CC(N3CCN(CC4CCN(c5cccc6c5n(C)c(=O)n6C5CCC(=O)NC5=O)CC4)C4(CC4)C3)C2)ccc1Nc1ncc(C(F)(F)F)c(N2CCC[C@](C)(O)C2)n1 (stereo partly drawn)", "target or system": "MDCK", "test system": "Caco-2", "setting": "1 µM, 2 h, pH 7.4", "measurement": "Papp A→B", "result": "0.7 ×10⁻⁶ cm/s"}
{"SMILES": "CC(C)(C)OC(=O)N1CCC(Oc2ccc3c(=O)c4c(F)cc(Cl)cc4[nH]c3c2)CC1", "test": "metabolic stability", "test system": "mouse, liver microsomes", "setting": "1 µM, pH 7.4", "measurement": "half-life", "result": "> 1 h"}
{"SMILES": "Cc1ccc(C=CC(=O)c2ccc(NC(=O)CN3CCN(c4ccc(Cl)cc4)CC3)cc2)cc1", "target or system": "MCF-10A", "test": "cell growth or viability, MTT", "setting": "50 µM, 96 h", "measurement": "viability", "result": "89%"}
